# Most compounds without a hit are left out; they make up all but 2.2% or so of the library.
# PMI act satM6P – human PMI activators, high substrate, primary screen, biochemical, fluorescence intensity, near-saturating mannose 6-phosphate | Mannose-6-phosphate isomerase (Homo sapiens), P34949 | coupled PMI enzyme assay, resazurin fluorescence, 20 min; stronger effect = higher value; 1 = untreated enzyme, 0 = substrate-free blank | activation factor at 20 µM | actives 0.34% (n = 190,000);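 active = activation factor of 2 or more at 20 µM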
#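 Test system: human PMI in coupled enzyme assay; Input: PMI at 15 ng/mL final; Medium: HEPES buffer, pH 7.4; Schedule: 20 min incubation at room temperature; Technique: resorufin fluorescence at Ex 544/Em 590 nm; Compound: 20 µM single dose; Probe or stimulus: Near-saturating mannose-6-phosphate, 1.0 mM.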
# Diaphorase act – compounds boosting diaphorase resazurin reduction – biochemical, uHTS, resorufin fluorescence, counter-screen for diaphorase-coupled primary assays, primary screen; Diaphorase/resazurin coupled assay, 16 min; stronger effect = higher value; 1 = vehicle wells, 0 = NADH-free wells; activation factor at 20 µM; actives 0.005% (n = 190,000);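 active = diaphorase activity raised at least twofold by the compound at 20 µM; inactive = activation factor below 2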
#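 Assay system: Purified diaphorase enzyme from Clostridium kluyveri | Amount: Enzyme 0.07 U/mL final | Dosing: Compound 20 µM once, DMSO 1% | Timing: 16 min reaction at room temperature | Detection: Fluorescence, excitation 544 nm and emission 590 nm | Evaluation: Higher resorufin formation from activation or reduction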
# PMI act – activators of human PMI, primary screen, biochemical, fluorescence intensity, near-Km mannose 6-phosphate; Mannose-6-phosphate isomerase (Homo sapiens), P34949; purified human PMI, coupled resazurin fluorescence, 20 min; stronger effect = higher value; 1 = vehicle control, 0 substrate-free wells; actives 0.005% (n = 190,000); activation factor at 20 µM; AID 1214, 2008;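 active = activation factor of 2 or more at 20 µM, relative to plate controls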
# Diaphorase inh – diaphorase inhibitors and chemical oxidizers, primary screen, counter-screen for diaphorase-coupled primary assays, biochemical, uHTS, resorufin fluorescence | diaphorase resazurin-to-resorufin fluorescence, NADH, 16 min; bacterial (C. kluyveri) enzyme, not human | inhibition, % at 20 µM | actives 0.69% (n = 190,000);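 active = primary screen inhibition at 20 µM above a set limit, cut at about 50% in these data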;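 note: plate controls were DMSO with full reaction for no effect and wells lacking NADH for full effect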
#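 Assay system: diaphorase enzyme from Clostridium kluyveri. Quantity: enzyme working solution with 0.14 U/mL diaphorase. Schedule: reaction incubation of 16 min at room temperature. Technique: resorufin fluorescence, excitation 544 nm, emission 590 nm. Controls: No-NADH positive control and DMSO neutral control.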
# ROMK mod – ROMK potassium channel modulators, primary screen, cell-based, thallium flux, MLSMR library; Tet-inducible ROMK, thallium flux fluorescence; actives lie on both sides; B-score at 10 µM; actives 2% (n = 130,000);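 active = signal ratio slope over the read window, or its plate-corrected B-score, at least 3 SD from the plate mean, either direction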;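 note: B-score of the F/F0 ratio slope over 7 to 12 s after thallium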
# Target sequence (P48048 whole entry, looked up): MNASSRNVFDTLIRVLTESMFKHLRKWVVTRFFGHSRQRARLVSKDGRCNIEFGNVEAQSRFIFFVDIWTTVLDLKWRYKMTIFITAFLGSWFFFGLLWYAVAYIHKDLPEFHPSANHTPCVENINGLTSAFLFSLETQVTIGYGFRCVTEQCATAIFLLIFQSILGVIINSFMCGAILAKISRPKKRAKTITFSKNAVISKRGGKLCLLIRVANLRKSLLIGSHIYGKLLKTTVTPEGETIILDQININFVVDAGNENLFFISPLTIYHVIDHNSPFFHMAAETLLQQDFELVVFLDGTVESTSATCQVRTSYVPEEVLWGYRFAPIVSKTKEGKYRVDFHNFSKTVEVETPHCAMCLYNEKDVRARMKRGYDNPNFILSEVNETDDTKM
# G6PDH counter – L. mesenteroides G6PDH inhibitors, counter-screen for G6PDH-coupled screening assays, biochemical, Leuconostoc mesenteroides enzyme; Purified L. mesenteroides G6PDH, diaphorase/resazurin coupled fluorescence, 45 min; actives 0.12% (n = 200,000); inhibition, % at 5 µM; in the data active = inhibition above about 50%
# ROMK retest – ROMK channel modulator hit retest, confirmation, cell-based, thallium flux, duplicate, resupplied hits | shares compounds with ROMK mod | fluorescence ratio; stronger effect = lower value | normalized thallium flux (F/F0 slope) at 10 µM | actives 54% (n = 3,000) | AID 1917, 2009;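 active = Flux at 10 µM at least 3 SD below or above vehicle control mean in one or both replicates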
# * marks the source's active call; other numbers are inactive results; ? = inconclusive; nt = not tested or not shown.
SMILES,PMI act satM6P,Diaphorase act,PMI act,Diaphorase inh,ROMK mod,G6PDH counter,ROMK retest
CCc1ccc(NC(=O)N2CCN(c3ccc(F)cc3)CC2)cc1,0.9,0.7,0.9,29,0.021,10,nt
O=C1CC(/C=C/c2ccc([N+](=O)[O-])cc2)=Nc2ccccc2N1,nt,nt,nt,nt,nt,nt,0.057*
O=C(Nc1nnc(-c2ccccc2F)s1)C1CCN(S(=O)(=O)c2ccc(Cl)cc2)CC1,0.9,0.9,0.9,13,nt,-20,0.078
COc1ccc(NS(=O)(=O)c2cc(NC(=O)c3cc(F)c(F)c(F)c3F)ccc2N2CCCC2)cc1,nt,nt,nt,nt,nt,nt,0.084
Cc1nc2c(c(=O)c3ccccc3n2C)c(=O)n1-c1ccccc1,nt,nt,nt,nt,0.32,nt,nt
CC/C(=C\c1oc2cc3ccccc3cc2[n+]1CC)Nc1ccccc1,0.8,0.9,1.2,6,nt,4,0.055*
CCN(CC)CCNC(=O)c1ccc(NC(=O)c2ccc(F)cc2)cc1,1,1,1.1,1,-0.41,-3,nt
CCN(CC)C(=O)CSC(Nc1ccc(F)cc1)=C(C#N)C#N,nt,nt,nt,nt,nt,nt,0.059*
N#Cc1c2ccc(OCC(N)=O)cc2n2ccccc12,0.3,0.3,0.3,70*,-3.2*,44,0.051*
N=c1n(CCO)c2ccccc2n1CCOc1ccc(Cl)cc1Cl,1,0.9,1,13,nt,4,0.049*
Cc1ccc(-c2csc(NC(=O)C[n+]3cc(-c4ccccc4)n4c3CCC4)n2)cc1,nt,nt,nt,nt,-6.1*,nt,0.06*
CCOc1ccccc1CNc1nc2nc3c(c(=O)n2[nH]1)CCC3,1,0.9,1,8,nt,10,0.079
C/C(=N\NC(=O)c1ccccc1NC(=O)c1ccc(Cl)cc1)c1ccncc1,1,0.8,1.1,20,1.1,-7,nt
COc1cc(/C=C2\SC(=S)N(Nc3ncc(C(F)(F)F)cc3Cl)C2=O)ccc1O,0.8,0.7,0.9,27,-3.7*,4,0.064*
COc1cc(CNCCCN2CCOCC2)cc(Br)c1OCc1ccc(Cl)cc1,1.1,1.4,1.1,-36,-3.8*,9,?
O=C(CCN1C(=O)C2C3C=CC(C4CC34)C2C1=O)Oc1ccc(Br)cc1 (centres undefined),0.9,0.9,1,11,1.4,2,nt
Cc1nccn1CC(=O)N/N=C/c1cc(Br)cs1,nt,nt,nt,nt,-1.4,nt,nt
COC(=O)c1cc([N+](=O)[O-])c(-n2cncn2)c([N+](=O)[O-])c1,nt,nt,nt,nt,-7.8*,13,0.043*
O=C(O)c1cc2nc(-c3ccccc3)cc(C(F)(F)F)n2n1,1.1,1,1,-2,nt,1,nt
COC(=O)c1cc(C(=O)N2CCN(c3cccc(C)c3C)CC2)cc([N+](=O)[O-])c1,1,0.9,1,7,2.8*,-3,?
S=C1NC2=C(CCCC2=C2SCCCS2)C(c2ccccc2)N1 (centres undefined),1,0.9,1,6,-1.3,1,nt
Cc1cc(=O)[nH]c(N=N/C(=N/Nc2ccccc2C)c2ccccc2)n1,1.8,0.9,1.5,5,0.5,5,nt
C/C(Cc1ccccc1)=N\NC(=O)CNC(=O)c1ccc(C(C)(C)C)cc1,0.9,0.9,0.9,8,0.37,-17,nt
CC1(C)CC2(CC(c3ccc(F)cc3)c3ccc(O)cc3O2)NC(=S)N1 (centres undefined),nt,nt,nt,nt,0.081,nt,nt
O=C(N/N=C/c1ccco1)C(O)c1ccccc1 (centres undefined),nt,nt,nt,nt,-0.25,nt,nt
SMILES,PMI act satM6P,Diaphorase act,PMI act,Diaphorase inh,ROMK mod,G6PDH counter,ROMK retest
c1ccc(-c2nnc3ccc(N4CCCC4)nn23)cc1,0.9,0.9,0.9,7,nt,-24,nt
O=C(CCn1c(=S)oc2ccccc21)NCCC1=CCCCC1,nt,nt,nt,nt,-0.54,nt,nt
CC1=NN(c2ccccc2)C(=O)/C1=C\C=C1\N(C)c2ccccc2C1(C)C,0.9,0.8,0.9,16,nt,1,0.063*
CCC1SC2=NC(C)=C(C(=O)OCCOC)C(/C=C/c3ccccc3OC)N2C1=O (centres undefined),1,0.9,0.9,15,nt,10,0.059*
COC(=O)c1ccccc1NC(=O)c1cnn2c(C(F)F)cc(C3CC3)nc12,1,1,1,-3,nt,-34,nt
Cc1ccc(NC(=O)CN(C)C(=O)CSc2nc(C)cs2)cc1,0.9,0.9,1,5,-0.68,4,nt
O=C1NC(c2ccc3c(c2)OCO3)Nc2ccccc21 (centres undefined),1,0.8,1,16,2.2*,0,0.085
Cc1ccc(NS(=O)(=O)c2cc([N+](=O)[O-])ccc2NNC(=S)Nc2cc(C)ccc2C)c(C)c1,0.9,0.8,0.8,17,nt,24,0.064*
CC(C)(C)c1cc(C(=O)NNc2cccc(Cl)c2)n(Cc2ccccc2)n1,nt,nt,nt,nt,nt,nt,0.057*
CCCSc1nnc(CSc2nc(C)cc(C)n2)n1C,1.1,1,1.1,-1,nt,7,nt
CCn1cc(C(=O)OCC(=O)c2cc(C)n(-c3ccccc3)c2C)c(=O)c2ccc(C)nc21,1,1,0.9,3,-0.36,-20,nt
O=C(CCSCCc1ccccn1)Nc1ccc(Cc2ccncc2)cc1,1.1,1.1,1.1,-6,-0.93,8,nt
CC(C)(C)C(=O)c1cnc(Nc2ccccc2Cl)s1,0.9,0.9,1,8,5.4*,3,0.09
COCCn1c(SCC(=O)Nc2sccc2C(N)=O)nnc1-c1ccncc1,0.9,0.9,1,14,0.62,1,nt
